Measurements: PMC11413667 (Acta Pharmaceutica Sinica. B, 2024)

Key:
4T1 cells [1] = experiment: MTT cytotoxicity; type: cell-based, mouse; conditions: increasing dosage, n = 4
Procedure, shortened: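 4T1 cells, cultured in DMEM with 10% FBS and 1% pen-strep at 37 °C, 5% CO2, were seeded overnight until adherent. They were then exposed to a concentration series of test compound. Light groups received 638 nm, 29.8 mW/cm2 for 12 min. Viability was measured by standard MTT relative to untreated cells, n = 4, mean ± SD.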

4T1 cells [2] = experiment: Annexin V-FITC/PI flow cytometry; type: cell-based, mouse; conditions: upon light
Procedure, shortened: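 Mouse 4T1 cells, grown in DMEM with 10% FBS and 1% pen-strep at 37 °C, 5% CO2, were exposed to test compound at one fixed concentration for 6 h in the dark. Cells were then irradiated (638 nm, 29.8 mW/cm2, 15 min) or left unirradiated, and stained with Annexin V-FITC and PI for 15 min. Apoptotic and necrotic fractions were read by flow cytometry.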

4T1 tumor = conditions: i.v., PT 20 mg/kg, PTI 25 mg/kg, 0.5-12 h

Row | Compound | Cytotoxicity (MTT), ICG-001 alone (4T1 cells [1]) | Cells in apoptosis or necrosis state (4T1 cells [2]) | Tumor accumulation (fluorescence imaging) (4T1 tumor)
1 | O=C1[C@H](Cc2ccc(O)cc2)N2C(=O)CCN(C(=O)NCc3ccccc3)[C@H]2CN1Cc1cccc2ccccc12 [ICG-001] | could hardly retard the cell expansion |  | 
2 | Palmitic-K(PpIX)-HAIYPRH [PT] |  | less than a quarter | weaker tumor accumulation than PTI
